Laboratory results as given in ChEMBL document CHEMBL4689842, “EUbOPEN Chemogenomics Library wave 1” (2021).

Tested on: HEK-293T
Assay: Multiplex assay against HEK293T;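 on Population Tubulin-Different-Phenotype (%): share of the cells with healthy nuclei that show this phenotype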
Assay type: toxicity, cell-based
Details: human
Procedure, shortened: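 Phenotypes for tubulin, mitochondrial mass and membrane permeability are expressed as per cents of healthy-nucleus cells. Cells were stained live at seeding with Hoechst33342, BioTracker Green Microtubule Cytoskeleton Dye, MitoTracker Red and Annexin V Alexa Fluor 680, then imaged after compound addition on a CQ1 microscope at 37°C and 5% CO2. Machine-learning gating in CellPathfinder separated Hoechst high-intensity objects from normal cells, divided normal cells by nuclear state (healthy, pyknosed, fragmented) and divided pyknosed cells into mitotic or apoptotic.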

[1] = 12 h, 1 µM, compound concentration 1 uM, replicate 1
[2] = 12 h, 1 µM, compound concentration 1 uM, replicate 2
[3] = 12 h, 10 µM, compound concentration 10 uM, replicate 1
[4] = 12 h, 10 µM, compound concentration 10 uM, replicate 2
[5] = 24 h, 1 µM, compound concentration 1 uM, replicate 1
[6] = 24 h, 1 µM, compound concentration 1 uM, replicate 2
[7] = 24 h, 10 µM, compound concentration 10 uM, replicate 1
[8] = 24 h, 10 µM, compound concentration 10 uM, replicate 2
[9] = 48 h, 1 µM, compound concentration 1 uM, replicate 1
[10] = 48 h, 1 µM, compound concentration 1 uM, replicate 2
[11] = 48 h, 10 µM, compound concentration 10 uM, replicate 1
[12] = 48 h, 10 µM, compound concentration 10 uM, replicate 2

SMILES: COc1cc(N2CCN(C)CC2)ccc1Nc1ncc2c(n1)N(C)c1ccccc1C(=O)N2C
- Population Apoptotic (%) [1]: 46%
- Population Fragmented Nuclei (%) [1]: 8%
- Population Healthy Nuclei (%) [1]: 45%
- Population Hoechst High Intensity Objects (%) [1]: 6%
- Population Membrane Permeable-Phenotype (%) [1]: 1%
- Population Mitochondria Different-Phenotype (%) [1]: 90%
- Population Mitotic Cells (%) [1]: 53%
- Population Normal (%) [1]: 93%
- Population Pyknosed Nuclei (%) [1]: 45%
- Population Tubulin-Different-Phenotype (%) [1]: 40%
- Total Cell Count [1]: 359
- Population Apoptotic (%) [2]: 18%
- Population Fragmented Nuclei (%) [2]: 3%
- Population Healthy Nuclei (%) [2]: 37%
- Population Hoechst High Intensity Objects (%) [2]: 3%
- Population Membrane Permeable-Phenotype (%) [2]: 6%
- Population Mitochondria Different-Phenotype (%) [2]: 42%
- Population Mitotic Cells (%) [2]: 82%
- Population Normal (%) [2]: 96%
- Population Pyknosed Nuclei (%) [2]: 58%
- Population Tubulin-Different-Phenotype (%) [2]: 23%
- Total Cell Count [2]: 176
- Population Apoptotic (%) [3]: 62%
- Population Fragmented Nuclei (%) [3]: 12%
- Population Healthy Nuclei (%) [3]: 17%
- Population Hoechst High Intensity Objects (%) [3]: 13%
- Population Membrane Permeable-Phenotype (%) [3]: 23%
- Population Mitochondria Different-Phenotype (%) [3]: 92%
- Population Mitotic Cells (%) [3]: 37%
- Population Normal (%) [3]: 86%
- Population Pyknosed Nuclei (%) [3]: 70%
- Population Tubulin-Different-Phenotype (%) [3]: 84%
- Total Cell Count [3]: 172
- Population Apoptotic (%) [4]: 58%
- Population Fragmented Nuclei (%) [4]: 8%
- Population Healthy Nuclei (%) [4]: 15%
- Population Hoechst High Intensity Objects (%) [4]: 6%
- Population Membrane Permeable-Phenotype (%) [4]: 7%
- Population Mitochondria Different-Phenotype (%) [4]: 96%
- Population Mitotic Cells (%) [4]: 41%
- Population Normal (%) [4]: 93%
- Population Pyknosed Nuclei (%) [4]: 76%
- Population Tubulin-Different-Phenotype (%) [4]: 100%
- Total Cell Count [4]: 190
- Population Apoptotic (%) [5]: 38%
- Population Fragmented Nuclei (%) [5]: 4%
- Population Healthy Nuclei (%) [5]: 58%
- Population Hoechst High Intensity Objects (%) [5]: 6%
- Population Membrane Permeable-Phenotype (%) [5]: 1%
- Population Mitochondria Different-Phenotype (%) [5]: 75%
- Population Mitotic Cells (%) [5]: 61%
- Population Normal (%) [5]: 93%
- Population Pyknosed Nuclei (%) [5]: 37%
- Population Tubulin-Different-Phenotype (%) [5]: 26%
- Total Cell Count [5]: 423
- Population Apoptotic (%) [6]: 9%
- Population Fragmented Nuclei (%) [6]: 5%
- Population Healthy Nuclei (%) [6]: 48%
- Population Hoechst High Intensity Objects (%) [6]: 2%
- Population Membrane Permeable-Phenotype (%) [6]: 7%
- Population Mitochondria Different-Phenotype (%) [6]: 40%
- Population Mitotic Cells (%) [6]: 90%
- Population Normal (%) [6]: 97%
- Population Pyknosed Nuclei (%) [6]: 45%
- Population Tubulin-Different-Phenotype (%) [6]: 22%
- Total Cell Count [6]: 225
- Population Apoptotic (%) [7]: 69%
- Population Fragmented Nuclei (%) [7]: 9%
- Population Healthy Nuclei (%) [7]: 19%
- Population Hoechst High Intensity Objects (%) [7]: 10%
- Population Membrane Permeable-Phenotype (%) [7]: 13%
- Population Mitochondria Different-Phenotype (%) [7]: 96%
- Population Mitotic Cells (%) [7]: 30%
- Population Normal (%) [7]: 89%
- Population Pyknosed Nuclei (%) [7]: 71%
- Population Tubulin-Different-Phenotype (%) [7]: 93%
- Total Cell Count [7]: 170
- Population Apoptotic (%) [8]: 76%
- Population Fragmented Nuclei (%) [8]: 7%
- Population Healthy Nuclei (%) [8]: 20%
- Population Hoechst High Intensity Objects (%) [8]: 5%
- Population Membrane Permeable-Phenotype (%) [8]: 2%
- Population Mitochondria Different-Phenotype (%) [8]: 94%
- Population Mitotic Cells (%) [8]: 23%
- Population Normal (%) [8]: 94%
- Population Pyknosed Nuclei (%) [8]: 72%
- Population Tubulin-Different-Phenotype (%) [8]: 97%
- Total Cell Count [8]: 195
- Population Apoptotic (%) [9]: 36%
- Population Fragmented Nuclei (%) [9]: 8%
- Population Healthy Nuclei (%) [9]: 71%
- Population Hoechst High Intensity Objects (%) [9]: 8%
- Population Membrane Permeable-Phenotype (%) [9]: 1%
- Population Mitochondria Different-Phenotype (%) [9]: 23%
- Population Mitotic Cells (%) [9]: 63%
- Population Normal (%) [9]: 91%
- Population Pyknosed Nuclei (%) [9]: 19%
- Population Tubulin-Different-Phenotype (%) [9]: 11%
- Total Cell Count [9]: 613
- Population Apoptotic (%) [10]: 18%
- Population Fragmented Nuclei (%) [10]: 6%
- Population Healthy Nuclei (%) [10]: 72%
- Population Hoechst High Intensity Objects (%) [10]: 2%
- Population Membrane Permeable-Phenotype (%) [10]: 6%
- Population Mitochondria Different-Phenotype (%) [10]: 7%
- Population Mitotic Cells (%) [10]: 81%
- Population Normal (%) [10]: 97%
- Population Pyknosed Nuclei (%) [10]: 20%
- Population Tubulin-Different-Phenotype (%) [10]: 16%
- Total Cell Count [10]: 357
- Population Apoptotic (%) [11]: 69%
- Population Fragmented Nuclei (%) [11]: 16%
- Population Healthy Nuclei (%) [11]: 33%
- Population Hoechst High Intensity Objects (%) [11]: 15%
- Population Membrane Permeable-Phenotype (%) [11]: 3%
- Population Mitochondria Different-Phenotype (%) [11]: 100%
- Population Mitotic Cells (%) [11]: 30%
- Population Normal (%) [11]: 84%
- Population Pyknosed Nuclei (%) [11]: 49%
- Population Tubulin-Different-Phenotype (%) [11]: 91%
- Total Cell Count [11]: 210
- Population Apoptotic (%) [12]: 70%
- Population Fragmented Nuclei (%) [12]: 11%
- Population Healthy Nuclei (%) [12]: 28%
- Population Hoechst High Intensity Objects (%) [12]: 10%
- Population Membrane Permeable-Phenotype (%) [12]: 1%
- Population Mitochondria Different-Phenotype (%) [12]: 96%
- Population Mitotic Cells (%) [12]: 29%
- Population Normal (%) [12]: 89%
- Population Pyknosed Nuclei (%) [12]: 59%
- Population Tubulin-Different-Phenotype (%) [12]: 94%
- Total Cell Count [12]: 211
